Reference: ChEMBL document CHEMBL1926651, “Design, synthesis, antiviral and cytostatic evaluation of novel isoxazolidine nucleotide analogues with a 1,2,3-triazole linker” (Eur J Med Chem, 2012)
The source made the active and inactive calls. The calls are words filed in the database; no cut-off is given here.

What was measured:
Human alphaherpesvirus 3 [1] = assay: Antiviral activity against thymidine kinase-positive Varicella Zoster virus Oka infected in human HEL cells assessed as inhibition of viral plaque formation at 250 uM; format: functional, cell-based; settings: strain Oka vaccine
HeLa [2] = assay: Cytotoxicity against human HeLa cells 3 days by coulter counting; format: functional; settings: 72 h
Summary of the method: (§1)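 Cells were suspended at 300,000–500,000 cells/mL and added 1:1 to compound dilutions. Incubation was at 37 °C, 2 days for L1210 and 3 days for CEM, HeLa and HEL. Cells were counted with a Coulter counter. CC50 is the concentration inhibiting cell proliferation by 50%.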

[3] = system: Mammalian orthoreovirus 1; assay: Antiviral activity against Reovirus-1 infected in african green monkey Vero cells assessed as inhibition of viral plaque formation at 250 uM; format: functional, organism-based
Summary of the method: (§2)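 Confluent host cell monolayers were inoculated with 100 CCID50 of virus in the presence of test compound at serial dilutions (250, 50, 10, … μM). Viral cytopathicity was scored once it reached completion in untreated virus-infected controls.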

MDCK = assay: Cytotoxicity against MDCK cells assessed as change in cell morphology up to 100 uM; format: cell-based, Canis lupus familiaris; settings: dog
Summary of the method: (§3)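 Uninfected host-cell cultures were examined under the microscope. MCC was taken as the lowest compound concentration producing a detectable alteration of normal cell morphology, assessed at concentrations up to 100 μM.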

[4] = Cytotoxicity against CRFK cells assessed as change in cell morphology up to 100 uM; format: cell-based, Felis catus; settings: cat; summary of the method: as §3
HeLa [5] = assay: Cytotoxicity against human HeLa cells assessed as change in cell morphology up to 100 uM; format: cell-based; summary of the method: as §3
Vero = assay: Cytotoxicity against african green monkey Vero cells assessed as change in cell morphology up to 100 uM; format: cell-based; settings: chlorocebus sabaeus; summary of the method: as §3
Vaccinia virus = assay: Antiviral activity against Vaccinia virus infected in human HEL cells assessed as inhibition of viral plaque formation at 250 uM; format: functional, organism-based; settings: Orthopoxvirus vaccinia; summary of the method: as §2
Punta Toro virus = assay: Antiviral activity against Punta Toro virus infected in african green monkey Vero cells assessed as inhibition of viral plaque formation at 250 uM; format: functional, organism-based
[6] = system: Respiratory syncytial virus; assay: Antiviral activity against Respiratory syncytial virus infected in human HeLa cells assessed as inhibition of viral plaque formation at 250 uM; format: functional, organism-based; summary of the method: as §2
Human alphaherpesvirus 2 = assay: Antiviral activity against Herpes simplex virus 2 G infected in human HEL cells assessed as inhibition of viral plaque formation at 250 uM; format: functional, organism-based; settings: strain G
Feline coronavirus = assay: Antiviral activity against Feline coronavirus infected in CrFK cells assessed as inhibition of viral plaque formation at 250 uM; format: functional, organism-based; summary of the method: as §2
[7] = system: Human immunodeficiency virus 2; assay: Antiviral activity against Human immunodeficiency virus 2 infected in human CEM cells assessed as inhibition of virus-induced giant cell formation after 4 days by microscopic analysis; format: functional, organism-based; settings: CCRF-CEM
Summary of the method: (§4)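 CEM cells at about 3 × 10⁵ cells/cm³ were infected with 100 CCID50/mL of HIV-1(IIIB) or HIV-2(ROD), then seeded into wells holding test compound dilutions. After 4 days at 37 °C, virus-induced giant cell formation was scored microscopically.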

CCRF-CEM = assay: Cytotoxicity against human CEM cells 3 days by coulter counting; format: functional; settings: 72 h; summary of the method: as §1
HEL [8] = assay: Cytotoxicity against human HEL cells 3 days by coulter counting; format: functional; settings: 72 h; summary of the method: as §1
L1210 = assay: Cytotoxicity against mouse L1210 cells 2 days by coulter counting; format: functional; settings: L1210, 48 h; summary of the method: as §1
[9] = system: Vesicular stomatitis virus; assay: Antiviral activity against Vesicular stomatitis virus infected in human HEL cells assessed as inhibition of viral plaque formation at 250 uM; format: functional, organism-based; summary of the method: as §2
Human betaherpesvirus 5 [10] = assay: Antiviral activity against Human cytomegalovirus AD169 infected in human HEL cells assessed as inhibition of viral plaque formation at 250 uM; format: functional, organism-based
Human alphaherpesvirus 3 [11] = assay: Antiviral activity against thymidine kinase-deficient Varicella Zoster virus 07/1 infected in human HEL cells assessed as inhibition of viral plaque formation at 250 uM; format: functional, organism-based
Human alphaherpesvirus 1 [12] = assay: Antiviral activity against thymidine kinase-deficient acv-resistant Herpes simplex virus 1 KOS infected in human HEL cells assessed as inhibition of viral plaque formation at 250 uM; format: functional, organism-based
Sindbis virus = assay: Antiviral activity against Sindbis virus infected in african green monkey Vero cells assessed as inhibition of viral plaque formation at 250 uM; format: functional, organism-based; summary of the method: as §2
Human alphaherpesvirus 1 [13] = assay: Antiviral activity against Herpes simplex virus 1 KOS infected in human HEL cells assessed as inhibition of viral plaque formation at 250 uM; format: functional, organism-based; summary of the method: as §2
Human betaherpesvirus 5 [14] = assay: Antiviral activity against Human cytomegalovirus Davis infected in human HEL cells assessed as inhibition of viral plaque formation at 250 uM; format: functional, organism-based
[15] = system: Vesicular stomatitis virus; assay: Antiviral activity against Vesicular stomatitis virus infected in human Hela cells assessed as inhibition of viral plaque formation at 250 uM; format: functional, organism-based
[16] = system: Human immunodeficiency virus 1; assay: Antiviral activity against Human immunodeficiency virus 1 infected in human CEM cells assessed as inhibition of virus-induced giant cell formation after 4 days by microscopic analysis; format: functional, organism-based; settings: CCRF-CEM; summary of the method: as §4
Coxsackievirus B4 [17] = assay: Antiviral activity against Coxsackievirus B4 infected in human HeLa cells assessed as inhibition of viral plaque formation at 250 uM; format: functional, organism-based; summary of the method: as §2
Felid alphaherpesvirus 1 = assay: Antiviral activity against Felid herpesvirus 1 infected in CrFK cells assessed as inhibition of viral plaque formation at 250 uM; format: functional, organism-based; summary of the method: as §2
Human respirovirus 3 = assay: Antiviral activity against Parainfluenza-3 virus infected in african green monkey Vero cells assessed as inhibition of viral plaque formation at 250 uM; format: functional, organism-based; summary of the method: as §2
Coxsackievirus B4 [18] = assay: Antiviral activity against Coxsackievirus B4 infected in african green monkey Vero cells assessed as inhibition of viral plaque formation at 250 uM; format: functional, organism-based; summary of the method: as §2
HEL [19] = assay: Cytotoxicity against human HEL cells assessed as change in cell morphology up to 100 uM; format: cell-based; summary of the method: as §3

| Structure (SMILES) | Activity (Human alphaherpesvirus 3 [1]) | CC50 (HeLa [2]) [µM] | Activity [3] | Activity (MDCK) | Activity [4] | Activity (HeLa [5]) | Activity (Vero) | Activity (Vaccinia virus) | Activity (Punta Toro virus) | Activity [6] | Activity (Human alphaherpesvirus 2) | Activity (Feline coronavirus) | Activity [7] | CC50 (CCRF-CEM) [µM] | CC50 (HEL [8]) [µM] | CC50 (L1210) [µM] | Activity [9] | Activity (Human betaherpesvirus 5 [10]) | Activity (Human alphaherpesvirus 3 [11]) | Activity (Human alphaherpesvirus 1 [12]) | other results |
| --- | --- | --- | --- | --- | --- | --- | --- | --- | --- | --- | --- | --- | --- | --- | --- | --- | --- | --- | --- | --- | --- |
| CCOP(=O)(OCC)[C@@H]1C[C@@H](n2cc(-c3ccccc3F)nn2)ON1C (relative stereo) | inactive | 202 | inactive | Non-toxic | Non-toxic | Non-toxic | Non-toxic | inactive | inactive | inactive | inactive | inactive | inactive | > 250 | 73 | 120 | inactive | inactive | inactive | inactive | Activity (Sindbis virus): inactive; Activity (Human alphaherpesvirus 1 [13]): inactive; Activity (Human betaherpesvirus 5 [14]): inactive; Activity [15]: inactive; Activity [16]: inactive; Activity (Coxsackievirus B4 [17]): inactive; Activity (Felid alphaherpesvirus 1): inactive; Activity (Human respirovirus 3): inactive; Activity (Coxsackievirus B4 [18]): inactive; Activity (HEL [19]): Non-toxic |
| CCOP(=O)(OCC)[C@@H]1C[C@H](n2cc(-c3ccccc3)nn2)ON1C (relative stereo) | inactive | > 250 | inactive | Non-toxic | Non-toxic | Non-toxic | Non-toxic | inactive | inactive | inactive | inactive | inactive | inactive | > 250 | 54 | 172 | inactive | inactive | inactive | inactive | Activity (Sindbis virus): inactive; Activity (Human alphaherpesvirus 1 [13]): inactive; Activity (Human betaherpesvirus 5 [14]): inactive; Activity [15]: inactive; Activity [16]: inactive; Activity (Coxsackievirus B4 [17]): inactive; Activity (Felid alphaherpesvirus 1): inactive; Activity (Human respirovirus 3): inactive; Activity (Coxsackievirus B4 [18]): inactive; Activity (HEL [19]): Non-toxic |
| CCOP(=O)(OCC)[C@@H]1C[C@H](n2cc(-c3ccccc3F)nn2)ON1C (relative stereo) | inactive | 247 | inactive | Non-toxic | Non-toxic | Non-toxic | Non-toxic | inactive | inactive | inactive | inactive | inactive | inactive | > 250 | 41 | 122 | inactive | inactive | inactive | inactive | Activity (Sindbis virus): inactive; Activity (Human alphaherpesvirus 1 [13]): inactive; Activity (Human betaherpesvirus 5 [14]): inactive; Activity [15]: inactive; Activity [16]: inactive; Activity (Coxsackievirus B4 [17]): inactive; Activity (Felid alphaherpesvirus 1): inactive; Activity (Human respirovirus 3): inactive; Activity (Coxsackievirus B4 [18]): inactive; Activity (HEL [19]): Non-toxic |
| CCOP(=O)(OCC)[C@@H]1C[C@H](n2cc(-c3cccc(F)c3)nn2)ON1C (relative stereo) | inactive | 212 | inactive | Non-toxic | Non-toxic | Non-toxic | Non-toxic | inactive | inactive | inactive | inactive | inactive | inactive | > 250 | 43 | 104 | inactive | inactive | inactive | inactive | Activity (Sindbis virus): inactive; Activity (Human alphaherpesvirus 1 [13]): inactive; Activity (Human betaherpesvirus 5 [14]): inactive; Activity [15]: inactive; Activity [16]: inactive; Activity (Coxsackievirus B4 [17]): inactive; Activity (Felid alphaherpesvirus 1): inactive; Activity (Human respirovirus 3): inactive; Activity (Coxsackievirus B4 [18]): inactive; Activity (HEL [19]): Non-toxic |
| CCOP(=O)(OCC)[C@@H]1C[C@H](n2cc(-c3ccc(F)cc3F)nn2)ON1C (relative stereo) | inactive | 135 | inactive | Non-toxic | Non-toxic | Non-toxic | Non-toxic | inactive | inactive | inactive | inactive | inactive | inactive | ≥ 250 | 42 | 124 | inactive | inactive | inactive | inactive | Activity (Sindbis virus): inactive; Activity (Human alphaherpesvirus 1 [13]): inactive; Activity (Human betaherpesvirus 5 [14]): inactive; Activity [15]: inactive; Activity [16]: inactive; Activity (Coxsackievirus B4 [17]): inactive; Activity (Felid alphaherpesvirus 1): inactive; Activity (Human respirovirus 3): inactive; Activity (Coxsackievirus B4 [18]): inactive; Activity (HEL [19]): Non-toxic |
| CCOP(=O)(OCC)[C@@H]1C[C@H](n2cc(-c3ccccn3)nn2)ON1C (relative stereo) | inactive | > 250 | inactive | Non-toxic | Non-toxic | Non-toxic | Non-toxic | inactive | inactive | inactive | inactive | inactive | inactive | > 250 | 78 | 206 | inactive | inactive | inactive | inactive | Activity (Sindbis virus): inactive; Activity (Human alphaherpesvirus 1 [13]): inactive; Activity (Human betaherpesvirus 5 [14]): inactive; Activity [15]: inactive; Activity [16]: inactive; Activity (Coxsackievirus B4 [17]): inactive; Activity (Felid alphaherpesvirus 1): inactive; Activity (Human respirovirus 3): inactive; Activity (Coxsackievirus B4 [18]): inactive; Activity (HEL [19]): Non-toxic |
